Data from ChEMBL document CHEMBL4689842, “EUbOPEN Chemogenomics Library wave 1” (2021).

System: Fibroblast
Test: Multiplex assay against human fibroblast
Type: toxicity, cell-based
Method in brief: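 Hoechst33342, BioTracker Green Microtubule Cytoskeleton Dye, MitoTracker Red and Annexin V Alexa Fluor 680 were added to live cells at seeding, and imaging on a CQ1 microscope at 37°C and 5% CO2 followed compound addition. Gating by CellPathfinder machine learning separated cells into Hoechst high-intensity objects or normal cells, then normal cells into healthy, pyknosed or fragmented nuclei, then pyknosed cells into mitotic or apoptotic. Per cents of healthy-nucleus cells are reported for the tubulin, mitochondrial-mass and membrane-permeability phenotypes.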

[1] = 12 h, 1 µM, compound concentration 1 uM, replicate 1
[2] = 12 h, 1 µM, compound concentration 1 uM, replicate 2
[3] = 12 h, 10 µM, compound concentration 10 uM, replicate 1
[4] = 12 h, 10 µM, compound concentration 10 uM, replicate 2
[5] = 24 h, 1 µM, compound concentration 1 uM, replicate 1
[6] = 24 h, 1 µM, compound concentration 1 uM, replicate 2
[7] = 24 h, 10 µM, compound concentration 10 uM, replicate 1
[8] = 24 h, 10 µM, compound concentration 10 uM, replicate 2
[9] = 48 h, 1 µM, compound concentration 1 uM, replicate 1
[10] = 48 h, 1 µM, compound concentration 1 uM, replicate 2
[11] = 48 h, 10 µM, compound concentration 10 uM, replicate 1
[12] = 48 h, 10 µM, compound concentration 10 uM, replicate 2

## CN(C)CC#Cc1ccc(OCCCc2sc(N3CCc4cccc(C(=O)Nc5nc6ccccc6s5)c4C3)nc2C(=O)O)c(F)c1 [A-1155463]
[1]
  Population Apoptotic (%): 74%
  Population Fragmented Nuclei (%): 27%
  Population Healthy Nuclei (%): 44%
  Population Hoechst High Intensity Objects (%): 12%
  Population Membrane Permeable-Phenotype (%): 30%
  Population Mitochondria Different-Phenotype (%): 9%
  Population Mitotic Cells (%): 25%
  Population Normal (%): 87%
  Population Pyknosed Nuclei (%): 27%
  Population Tubulin-Different-Phenotype (%): 46%
  Total Cell Count: 111
[2]
  Population Apoptotic (%): 66%
  Population Fragmented Nuclei (%): 39%
  Population Healthy Nuclei (%): 53%
  Population Hoechst High Intensity Objects (%): 4%
  Population Membrane Permeable-Phenotype (%): 13%
  Population Mitochondria Different-Phenotype (%): 31%
  Population Mitotic Cells (%): 33%
  Population Normal (%): 95%
  Population Pyknosed Nuclei (%): 7%
  Population Tubulin-Different-Phenotype (%): 27%
  Total Cell Count: 86
[3]
  Population Apoptotic (%): 63%
  Population Fragmented Nuclei (%): 24%
  Population Healthy Nuclei (%): 41%
  Population Hoechst High Intensity Objects (%): 11%
  Population Membrane Permeable-Phenotype (%): 42%
  Population Mitochondria Different-Phenotype (%): 4%
  Population Mitotic Cells (%): 36%
  Population Normal (%): 88%
  Population Pyknosed Nuclei (%): 33%
  Population Tubulin-Different-Phenotype (%): 74%
  Total Cell Count: 173
[4]
  Population Apoptotic (%): 86%
  Population Fragmented Nuclei (%): 33%
  Population Healthy Nuclei (%): 42%
  Population Hoechst High Intensity Objects (%): 5%
  Population Membrane Permeable-Phenotype (%): 24%
  Population Mitochondria Different-Phenotype (%): 16%
  Population Mitotic Cells (%): 13%
  Population Normal (%): 94%
  Population Pyknosed Nuclei (%): 23%
  Population Tubulin-Different-Phenotype (%): 25%
  Total Cell Count: 133
[5]
  Population Apoptotic (%): 62%
  Population Fragmented Nuclei (%): 30%
  Population Healthy Nuclei (%): 33%
  Population Hoechst High Intensity Objects (%): 11%
  Population Membrane Permeable-Phenotype (%): 37%
  Population Mitochondria Different-Phenotype (%): 7%
  Population Mitotic Cells (%): 37%
  Population Normal (%): 88%
  Population Pyknosed Nuclei (%): 36%
  Population Tubulin-Different-Phenotype (%): 50%
  Total Cell Count: 134
[6]
  Population Apoptotic (%): 50%
  Population Fragmented Nuclei (%): 36%
  Population Healthy Nuclei (%): 54%
  Population Hoechst High Intensity Objects (%): 7%
  Population Membrane Permeable-Phenotype (%): 13%
  Population Mitochondria Different-Phenotype (%): 32%
  Population Mitotic Cells (%): 50%
  Population Normal (%): 92%
  Population Pyknosed Nuclei (%): 9%
  Population Tubulin-Different-Phenotype (%): 28%
  Total Cell Count: 92
[7]
  Population Apoptotic (%): 71%
  Population Fragmented Nuclei (%): 27%
  Population Healthy Nuclei (%): 50%
  Population Hoechst High Intensity Objects (%): 9%
  Population Membrane Permeable-Phenotype (%): 44%
  Population Mitochondria Different-Phenotype (%): 2%
  Population Mitotic Cells (%): 28%
  Population Normal (%): 90%
  Population Tubulin-Different-Phenotype (%): 76%
  Total Cell Count: 170
[8]
  Population Apoptotic (%): 81%
  Population Fragmented Nuclei (%): 32%
  Population Healthy Nuclei (%): 45%
  Population Hoechst High Intensity Objects (%): 10%
  Population Membrane Permeable-Phenotype (%): 20%
  Population Mitochondria Different-Phenotype (%): 14%
  Population Mitotic Cells (%): 18%
  Population Normal (%): 89%
  Population Pyknosed Nuclei (%): 22%
  Population Tubulin-Different-Phenotype (%): 21%
  Total Cell Count: 135
[9]
  Population Apoptotic (%): 68%
  Population Fragmented Nuclei (%): 31%
  Population Healthy Nuclei (%): 34%
  Population Hoechst High Intensity Objects (%): 18%
  Population Membrane Permeable-Phenotype (%): 20%
  Population Mitochondria Different-Phenotype (%): 3%
  Population Mitotic Cells (%): 31%
  Population Normal (%): 81%
  Population Pyknosed Nuclei (%): 33%
  Population Tubulin-Different-Phenotype (%): 56%
  Total Cell Count: 106
[10]
  Population Apoptotic (%): 80%
  Population Fragmented Nuclei (%): 35%
  Population Healthy Nuclei (%): 53%
  Population Hoechst High Intensity Objects (%): 11%
  Population Membrane Permeable-Phenotype (%): 28%
  Population Mitochondria Different-Phenotype (%): 6%
  Population Mitotic Cells (%): 20%
  Population Normal (%): 88%
  Population Pyknosed Nuclei (%): 10%
  Population Tubulin-Different-Phenotype (%): 44%
  Total Cell Count: 105
[11]
  Population Apoptotic (%): 66%
  Population Fragmented Nuclei (%): 38%
  Population Healthy Nuclei (%): 39%
  Population Hoechst High Intensity Objects (%): 10%
  Population Membrane Permeable-Phenotype (%): 50%
  Population Mitochondria Different-Phenotype (%): 10%
  Population Mitotic Cells (%): 33%
  Population Normal (%): 89%
  Population Pyknosed Nuclei (%): 22%
  Population Tubulin-Different-Phenotype (%): 81%
  Total Cell Count: 135
[12]
  Population Apoptotic (%): 95%
  Population Fragmented Nuclei (%): 25%
  Population Healthy Nuclei (%): 57%
  Population Hoechst High Intensity Objects (%): 14%
  Population Membrane Permeable-Phenotype (%): 35%
  Population Mitochondria Different-Phenotype (%): 9%
  Population Mitotic Cells (%): 4%
  Population Normal (%): 85%
  Population Pyknosed Nuclei (%): 17%
  Population Tubulin-Different-Phenotype (%): 74%
  Total Cell Count: 145
